# Compound activity from PubChem BioAssay.
# G6PDH counter – counter-screen for G6PDH assay hits: L. mesenteroides G6PDH inhibition. Purified L. mesenteroides G6PDH, diaphorase/resazurin coupled fluorescence, 45 min. inhibition, % at 5 µM. hit rate 0.12% among 200,000. AID 1020
# Diaph act CS – counter-screen for diaphorase-based assays: diaphorase activators and chemical reducers. Diaphorase/resazurin coupled assay, resorufin fluorescence, 16 min; active compounds read high; 1 = vehicle wells, 0 = NADH-free wells. activation factor at 20 µM. hit rate 0.005% among 190,000;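 active = diaphorase activity raised at least twofold by the compound at 20 µM; inactive = activation factor below 2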
#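 Measured by – red resorufin fluorescence at 544/590 nm excitation/emission · Test system – Clostridium kluyveri diaphorase, purified enzyme · Incubation – reaction time 16 min, room temperature · Buffer or medium – 50 mM HEPES pH 7.4 with 4.542 mM MgCl2, 0.005% Tween 20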
# Diaphorase inh – diaphorase inhibition or chemical oxidation counter-screen | diaphorase resazurin-to-resorufin fluorescence, NADH, 16 min; bacterial (C. kluyveri) enzyme, not human | hit rate 0.69% among 190,000 | AID 1217 | inhibition, % at 20 µM;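 active = primary screen inhibition at 20 µM above a set limit, cut at about 50% in these data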;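 also: plate controls were DMSO with full reaction for no effect and wells lacking NADH for full effect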
#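 Assay system – diaphorase enzyme from Clostridium kluyveri · Amount – diaphorase 0.14 U/mL (working solution) · Times – reaction incubation of 16 min at room temperature · Controls – No-NADH positive control and DMSO neutral control · Signal – resorufin fluorescence 544/590 nm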
# Lmaj promast – reduces viability of Leishmania major promastigotes; resazurin fluorescence viability; inhibition, % at 10 µM; hit rate 9% among 200,000; AID 1063;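 also: promastigotes grown with compound for 44 hours at 28 °C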
# WT yeast gro inh – growth inhibition of WT yeast, mitochondrial fusion screen; mitochondrial fusion phenotypic screen, WT strain; inhibition, % at 10 µM; hit rate 2.1% among 190,000; in the data active = inhibition above about 58%; tested in S. cerevisiae
# An asterisk follows results filed as active. This is a sample that favours compounds with a hit; in the whole collection about 11% have one here. Rule as the data show it, unless noted: active = inhibition above about 50%; inactive = the rest.
SMILES,G6PDH counter,Diaph act CS,Diaphorase inh,Lmaj promast,WT yeast gro inh
COc1cccc(C2=NC(C)(C)NC(c3ccccc3O)C2)c1 (configuration not stated),-1.5,0.9,9.1,96.7*,1.0
COc1ccc(-c2cc(C(F)F)n3ncc(C(=O)N4CCN5CCCC5C4)c3n2)cc1 (configuration not stated),1.4,0.8,17.0,59.5*,1.0
CN1CC=C2C(C#N)=C(N)C(C#N)(C#N)C(CCc3ccccc3)C2C1 (configuration not stated),-11.8,0.8,22.7,-3.1,-8.0
C/C(=N\NC(=O)c1cc(-c2ccncc2)nc2ccccc12)c1ccc(N2CCOCC2)cc1,-7.0,0.8,15.1,96.9*,-15.4
O=C(C1CCN(Cc2cc(Cl)ccc2O)CC1)N1CCN(Cc2ccccc2)CC1,-30.0,0.8,15.2,99.8*,-8.5
COc1ccc(NC(=O)c2ccc3c(c2)OCO3)cc1Cl,4.4,0.8,15.5,-2.0,6.6
CC(OC(=O)CC(NC(=O)c1ccccc1Cl)c1ccccc1)C(=O)Nc1cccc(Cl)c1Cl (configuration not stated),10.5,0.7,27.1,9.1,31.9
Oc1ccc(-c2cn3c(n2)SCC3)cc1O,24.4,0.5,51.6*,97.9*,19.2
COc1cccc(OCc2nnc(SCC(=O)NCc3ccco3)n2CCc2ccccc2)c1,2.8,0.8,18.8,91.2*,-6.2
COc1ccccc1N1CCN(C(=S)Nc2ccc3nc(N4CCOCC4)cc(C)c3c2)CC1,8.6,0.7,26.4,53.3*,34.6
C=CCn1cc(/C=N\NC(=O)c2cc3c(ccc4ccccc43)o2)c2ccccc21,5.6,0.7,26.3,100.1*,12.0
O=C(CNC(=O)c1cccc(F)c1)N/N=C/c1cc(Br)ccc1OCc1ccccc1,6.0,0.7,26.5,51.1*,19.5
Cc1cc(N2CCCCC2)nc(N2CCCCC2)n1,7.5,1.1,-11.7,24.4,18.1
O=C1CC(N2CCN(Cc3ccc4c(c3)OCO4)CC2)C(=O)N1CCc1ccccc1 (configuration not stated),-14.7,0.9,14.9,87.0*,2.6
Cc1cc(=O)[nH]c(N/N=C/c2c(C)nn(-c3ccccc3)c2C)n1,-1.1,1,-0.1,1.8,-4.5
Cc1ccc(S(=O)(=O)N2CCOCC2)cc1NC(=O)COC(=O)c1ccc(OCc2c(C)noc2C)cc1,10.2,1,-0.6,75.5*,-11.4
CCCC(=O)NC(c1ccc(OC)c(OC)c1)c1c(O)ccc2ccccc12 (configuration not stated),5.0,0.8,17.9,99.7*,15.6
COc1ccc(CN(C(=O)Cc2c[nH]c3ccccc23)C(C(=O)NC2CCCCC2)c2ccc(C)o2)cc1 (configuration not stated),-22.2,0.7,30.5,68.7*,38.6
Cc1ccccc1CNCc1cccnc1,6.7,0.8,15.6,40.5,11.1
Nc1nc(-c2ccccn2)nc(N)c1Cc1ccc(Cl)cc1Cl,21.1,0.9,6.0,100.6*,-4.6
Cc1ccsc1/C=C1/NC(=O)N(Cc2ccc(F)cc2)C1=O,17.1,1,2.7,1.2,-1.3
O=C(CCSc1ccccn1)c1ccccc1,2.3,1,3.0,76.6*,10.1
NS(=O)(=O)c1ccc(Nc2nc(-c3ccc(O)cc3O)cs2)cc1,20.3,0.8,22.8,63.4*,-9.1
c1ccc2[nH]c(NN=C3CCCCCC3)nc2c1,5.7,1.2,-22.9,74.7*,9.7
Cc1nc(CSc2nc3[nH]ncc3c(=O)n2-c2ccccc2)cs1,-1.2,0.9,12.9,19.6,-4.3
SMILES,G6PDH counter,Diaph act CS,Diaphorase inh,Lmaj promast,WT yeast gro inh
CCOc1cc(C2CC(=O)c3c(ccc4ccccc34)N2)ccc1O (configuration not stated),7.5,0.8,17.2,35.7,13.5
COc1cc(OC)cc(C(=O)OCc2ccc([N+](=O)[O-])cc2)c1,7.5,1,-0.6,-6.5,-0.2
CC(C)(C)C(=O)Cn1ncc(Br)c(Br)c1=O,18.8,0.8,18.3,55.8*,9.2
CC1(C)Cc2c(c(N3CCOCC3)nc3sc4c(N5CCOCC5)nnnc4c23)CS1,-29.6,0.9,14.1,-5.6,-1.2
CCC(C)NCCOc1ccc(C(C)(C)c2ccccc2)cc1 (configuration not stated),19.5,1.1,-8.3,99.6*,64.9
O=C(CN1CCN(Cc2ccccc2)CC1)N1CCCc2c1c(=O)oc1ccc(O)cc21,-7.7,0.8,24.4,9.9,2.9
Cc1cc(CN2CCOCC2)c(O)c(C2(C)CCCCC2)c1,3.0,0.9,10.8,55.9*,85.3*
Oc1ccc(-c2nc(-c3ccc(O)c(O)c3)cs2)cc1,25.4,0.4,63.1*,11.8,-10.4
CCCS(=O)(=O)c1nc(S(=O)(=O)c2ccc(C)cc2)c(NCCCN(C)C)s1,-3.0,1,-2.0,95.3*,3.8
O=Cc1cn(-c2ccc(F)cc2)c2ccccc12,-2.4,0.8,22.6,0.0,20.5
CN(c1ccccc1)S(=O)(=O)c1cccc(NC(=O)c2cc(=O)c3ccccc3o2)c1,-6.2,0.8,17.0,80.5*,27.7
CC(C)(C)c1cc(NC(=O)c2cc(F)c(F)c(F)c2F)no1,-2.3,0.8,15.8,-4.6,10.0
CC(=O)C1=C(O)C(=O)N(c2ccc(C)cc2)C1c1ccccn1 (configuration not stated),11.9,0.9,14.1,-6.6,-15.2
COc1ccc(Cn2c(/C=C/c3ccccc3)nc3ccccc32)cc1,3.6,0.8,17.8,37.5,20.5
CCN1CCN(CCOc2cccc(Oc3ccccc3)c2)CC1,4.0,0.9,9.1,95.1*,-7.1
CCOC(=O)C1(CCCc2ccccc2)CCN(CC(O)CO)CC1 (configuration not stated),10.8,1.1,-13.9,23.4,-8.6
CCOC(=O)C1=C(C)Nc2ncnn2C1c1cccnc1 (configuration not stated),2.5,0.9,7.0,2.4,-0.3
Cc1ccccc1OCCCN1CCCC1,3.5,1,2.5,40.6,11.9
CCCCCc1ccc(OCCCC[n+]2ccccc2)c(CCCCC)c1,0.0,1,-3.0,100.5*,86.0*
COc1ccc(NC(=S)N2CCC(C(=O)N3CCCCCC3)CC2)cc1,5.4,1,-4.0,-7.0,-7.1
CC(C)(C)c1nnc(N/N=C/c2ccccc2O)n(N)c1=O,3.3,1,3.6,97.9*,6.8
COc1ccc(-n2cc(CN3CCCC3)c(-c3cccc(F)c3)n2)cc1,7.8,1.1,-13.3,44.4,25.0
